Assay results from ChEMBL document CHEMBL5696444 (Nat Commun, 2017).
The source made the active and inactive calls. The calls are words filed in the database; no cut-off is given here.

How the values were obtained:
[1] = target: Protein kinase C theta type (Homo sapiens) (UniProt Q04759); test: Inhibition of PRKCQ (unknown origin) at 1000 nM in the presence of ATP by Kinome scan method relative to control
[2] = target: Rho-associated protein kinase 1 (Homo sapiens) (UniProt Q13464); test: Inhibition of ROCK1 (unknown origin) at 1000 nM in the presence of ATP by Kinome scan method relative to control
HCT-116 [3] = test: Induction of cell cycle arrest in human HCT-116 cells assessed as G0/G1 phase at 5 uM incubated for 24 hrs by flow cytometry analysis (Rvb=35.7%); assay type: functional
[4] = target: cAMP-dependent protein kinase catalytic subunit alpha (Homo sapiens) (UniProt P17612); test: Inhibition of PRKACA (unknown origin) at 1000 nM in the presence of ATP by Kinome scan method relative to control
[5] = Stability of compound in tissue culture medium assessed as remaining parent compound at 5.44 uM incubated for 6 hrs; assay type: physicochemical; settings: read-out: Stability
HCT-116 [6] = test: Induction of apoptosis in human HCT-116 cells assessed as viable cells at 0.5 uM incubated for > 6 hrs by annexin V/PI staining based analysis (Rvb=90.04%); assay type: functional; settings: read-out: Activity
HCT-116 [7] = test: Induction of cell cycle arrest in human HCT-116 cells assessed as G2/M phase at 0.1 uM incubated for 6 hrs by flow cytometry analysis (Rvb=25.8%); assay type: functional
[8] = target: Dual specificity protein kinase CLK3 (Homo sapiens) (UniProt P49761); test: Inhibition of CLK3 (unknown origin) at 123 nM in the presence of ATP by Kinome scan method relative to control; settings: time > 6.0 hrs
[9] = target: Mitogen-activated protein kinase 1 (Homo sapiens) (UniProt P28482); test: Inhibition of MAPK1 (unknown origin) at 100 nM in the presence of ATP by Kinome scan method relative to control
HCT-116 [10] = test: Induction of apoptosis in human HCT-116 cells assessed as late apoptosis at 5 uM incubated for > 6 hrs by annexin V/PI staining based analysis (Rvb=6.12%); assay type: functional
[11] = target: Dual specificity protein kinase CLK1 (Homo sapiens) (UniProt P49759); test: Inhibition of CLK (unknown origin) in human HCT-116 cells assessed as induction in alternative splicing effect in CDC6-RARA level incubated for 6 hrs by RT-PCR analysis; assay type: cell-based; settings: dose 0.2-5 µM
Summary of the method: (§1)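 Cells exposed to graded T3 concentrations for 6 h (chosen to avoid cytotoxicity), with a DMSO vehicle control. Total RNA was reverse-transcribed with oligo-dT primers. Targeted splice or conjoined-gene products were quantified by real-time qPCR or by targeted next-generation sequencing. Conjoined-gene isoform expression was normalized to a sequenced housekeeping gene.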

HCT-116 [12] = test: Induction of cell cycle arrest in human HCT-116 cells assessed as G0/G1 phase at 10 uM incubated for 6 hrs by flow cytometry analysis (Rvb=35.0%); assay type: functional
Homo sapiens = species: Homo sapiens; test: Inhibition of CDK2/cyclin A (unknown origin) at 100 nM in the presence of ATP by Kinome scan method relative to control
HCT-116 [13] = test: Induction of cell cycle arrest in human HCT-116 cells assessed as S phase at 0.1 uM incubated for 24 hrs by flow cytometry analysis (Rvb=46.4%); assay type: functional
[14] = target: Dual specificity protein kinase CLK1 (Homo sapiens) (UniProt P49759); test: Inhibition of CLK1 (unknown origin) in human HCT-116 cells assessed as increase in CLK1 protein level at 0.5 to 0.1 uM incubated for 6 hrs by immunoblot analysis; assay type: cell-based; settings: dose 0.5-0.1 µM
Summary of the method: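 HCT116 cells were treated for 3 or 6 h and lysed in SDS sample buffer (Tris-HCl pH 6.8), then boiled for 5 min. Lysates were run on 5–15% or 4–12% gradient gels and transferred to nitrocellulose or PVDF. Blots were blocked in milk or BSA/TBS-T and probed overnight at 4 °C with anti-phospho-SR (1H4, 1/1000), anti-SR, anti-CLK1 or anti-CLK3 antibodies, with GAPDH as loading control.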

HCT-116 [15] = test: Induction of apoptosis in human HCT-116 cells assessed as late apoptosis at 0.5 uM incubated for > 6 hrs by annexin V/PI staining based analysis (Rvb=6.12%); assay type: functional
[16] = target: MAP kinase-activated protein kinase 2 (Homo sapiens) (UniProt P49137); test: Inhibition of MAPKAPK2 (unknown origin) at 1000 nM in the presence of ATP by Kinome scan method relative to control
HCT-116 [17] = test: Induction of apoptosis in human HCT-116 cells assessed as necrosis cells at 0.5 uM incubated for > 6 hrs by annexin V/PI staining based analysis (Rvb=0.55%); assay type: functional
[18] = target: Dual specificity protein kinase CLK1 (Homo sapiens) (UniProt P49759); test: Inhibition of CLK (unknown origin) in human MDA-MB-468 cells assessed as SRSF1 phosphorylation level incubated for 3 hrs by immunoblot analysis; assay type: cell-based
[19] = target: Ephrin type-A receptor 1 (Homo sapiens) (UniProt P21709); test: Inhibition of EPHA1 (unknown origin) at 1000 nM in the presence of ATP by Kinome scan method relative to control
[20] = target: Rho-associated protein kinase 1 (Homo sapiens) (UniProt Q13464); test: Inhibition of ROCK1 (unknown origin) at 100 nM in the presence of ATP by Kinome scan method relative to control
[21] = target: Dual specificity protein kinase CLK1 (Homo sapiens) (UniProt P49759); test: Inhibition of CLK (unknown origin) in human 184-hTERT cells assessed as induction in alternative splicing effect in RBM25-PSEN1 level incubated for 6 hrs by RT-PCR analysis; assay type: cell-based; settings: dose 0.2-5 µM; summary of the method: as §1
[22] = target: Dual specificity protein kinase CLK1 (Homo sapiens) (UniProt P49759); test: Inhibition of CLK (unknown origin) in human HCT-116 cells assessed as induction in alternative splicing effect in RBM25-PSEN1 level incubated for 6 hrs by RT-PCR analysis; assay type: cell-based; settings: dose 0.2-5 µM; summary of the method: as §1
[23] = target: Serine/threonine-protein kinase Nek2 (Homo sapiens) (UniProt P51955); test: Inhibition of NEK2 (unknown origin) at 1000 nM in the presence of ATP by Kinome scan method relative to control
[24] = target: Serine/threonine-protein kinase Nek1 (Homo sapiens) (UniProt Q96PY6); test: Inhibition of NEK1 (unknown origin) at 1000 nM in the presence of ATP by Kinome scan method relative to control
[25] = target: MAP kinase-activated protein kinase 2 (Homo sapiens) (UniProt P49137); test: Inhibition of MAPKAPK2 (unknown origin) at 100 nM in the presence of ATP by Kinome scan method relative to control
[26] = target: Glycogen synthase kinase-3 beta (Homo sapiens) (UniProt P49841); test: Inhibition of GSK3B (unknown origin) at 100 nM in the presence of ATP by Kinome scan method relative to control
[27] = target: Focal adhesion kinase 1 (Homo sapiens) (UniProt Q05397); test: Inhibition of PTK2 (unknown origin) at 1000 nM in the presence of ATP by Kinome scan method relative to control
HCT-116 [28] = test: Induction of cell cycle arrest in human HCT-116 cells assessed as G2/M phase at 5 uM incubated for 6 hrs by flow cytometry analysis (Rvb=25.8%); assay type: functional
[29] = target: Serine/threonine-protein kinase Nek1 (Homo sapiens) (UniProt Q96PY6); test: Inhibition of NEK1 (unknown origin) at 100 nM in the presence of ATP by Kinome scan method relative to control
HCT-116 [30] = test: Induction of apoptosis in human HCT-116 cells assessed as early apoptosis at 0.1 uM incubated for > 6 hrs by annexin V/PI staining based analysis (Rvb=3.29%); assay type: functional

Dual specificity protein kinase CLK1 (Homo sapiens), sequence (P49759 whole entry, looked up, canonical isoform): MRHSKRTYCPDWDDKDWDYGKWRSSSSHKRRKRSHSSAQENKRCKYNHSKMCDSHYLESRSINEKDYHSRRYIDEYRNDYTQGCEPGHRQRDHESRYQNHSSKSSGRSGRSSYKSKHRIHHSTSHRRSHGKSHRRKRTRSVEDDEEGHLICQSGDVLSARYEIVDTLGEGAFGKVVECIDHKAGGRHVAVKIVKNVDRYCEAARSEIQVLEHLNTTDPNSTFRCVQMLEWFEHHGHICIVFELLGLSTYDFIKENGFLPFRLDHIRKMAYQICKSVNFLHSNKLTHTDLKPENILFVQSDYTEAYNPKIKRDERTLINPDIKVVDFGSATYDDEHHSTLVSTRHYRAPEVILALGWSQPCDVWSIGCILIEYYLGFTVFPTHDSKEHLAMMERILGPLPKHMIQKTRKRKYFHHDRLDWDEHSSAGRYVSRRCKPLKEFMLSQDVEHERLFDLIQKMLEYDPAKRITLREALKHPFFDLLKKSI
MAP kinase-activated protein kinase 2 (Homo sapiens), sequence (P49137 whole entry, looked up): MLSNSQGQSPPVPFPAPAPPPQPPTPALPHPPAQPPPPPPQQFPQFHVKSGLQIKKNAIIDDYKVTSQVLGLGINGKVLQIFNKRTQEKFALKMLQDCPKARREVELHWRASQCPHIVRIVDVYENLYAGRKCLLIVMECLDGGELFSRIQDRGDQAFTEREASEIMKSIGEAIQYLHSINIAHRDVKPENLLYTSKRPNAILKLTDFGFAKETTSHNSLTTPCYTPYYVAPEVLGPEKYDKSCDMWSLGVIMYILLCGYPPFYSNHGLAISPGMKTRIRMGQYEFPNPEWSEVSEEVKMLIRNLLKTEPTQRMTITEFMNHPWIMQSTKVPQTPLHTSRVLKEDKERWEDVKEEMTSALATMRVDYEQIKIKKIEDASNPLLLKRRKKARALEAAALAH
Serine/threonine-protein kinase Nek1 (Homo sapiens), sequence (Q96PY6 whole entry): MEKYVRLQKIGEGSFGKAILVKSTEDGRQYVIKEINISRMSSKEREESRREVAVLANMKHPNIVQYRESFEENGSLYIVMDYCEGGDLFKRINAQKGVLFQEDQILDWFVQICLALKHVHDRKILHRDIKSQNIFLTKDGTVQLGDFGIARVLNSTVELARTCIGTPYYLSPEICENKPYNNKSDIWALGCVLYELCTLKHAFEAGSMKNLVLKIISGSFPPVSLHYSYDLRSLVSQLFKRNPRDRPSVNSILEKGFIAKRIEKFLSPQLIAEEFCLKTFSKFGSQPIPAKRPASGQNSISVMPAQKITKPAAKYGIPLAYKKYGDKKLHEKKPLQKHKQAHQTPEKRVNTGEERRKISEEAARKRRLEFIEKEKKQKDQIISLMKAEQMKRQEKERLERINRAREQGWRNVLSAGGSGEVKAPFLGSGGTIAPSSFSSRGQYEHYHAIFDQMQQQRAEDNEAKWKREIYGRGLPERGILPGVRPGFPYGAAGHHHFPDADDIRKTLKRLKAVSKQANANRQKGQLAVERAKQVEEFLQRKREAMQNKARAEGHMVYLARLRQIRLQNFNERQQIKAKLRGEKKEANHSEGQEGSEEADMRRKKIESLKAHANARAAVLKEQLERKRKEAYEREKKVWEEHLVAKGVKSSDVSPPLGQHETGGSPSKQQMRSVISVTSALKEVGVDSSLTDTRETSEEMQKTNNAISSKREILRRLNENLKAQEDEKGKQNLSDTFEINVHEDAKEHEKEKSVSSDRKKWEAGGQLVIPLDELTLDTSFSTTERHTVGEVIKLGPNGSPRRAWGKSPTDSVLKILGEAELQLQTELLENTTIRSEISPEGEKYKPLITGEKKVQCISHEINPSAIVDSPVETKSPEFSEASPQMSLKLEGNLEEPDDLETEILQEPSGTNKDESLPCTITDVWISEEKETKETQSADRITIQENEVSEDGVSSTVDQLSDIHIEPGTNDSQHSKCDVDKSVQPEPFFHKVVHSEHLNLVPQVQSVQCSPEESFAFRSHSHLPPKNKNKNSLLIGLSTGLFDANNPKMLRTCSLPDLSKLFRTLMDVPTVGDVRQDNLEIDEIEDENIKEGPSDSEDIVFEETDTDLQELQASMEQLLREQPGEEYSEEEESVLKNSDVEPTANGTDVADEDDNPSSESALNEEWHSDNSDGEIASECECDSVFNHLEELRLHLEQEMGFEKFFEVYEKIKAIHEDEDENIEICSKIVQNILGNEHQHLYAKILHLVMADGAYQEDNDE
Rho-associated protein kinase 1 (Homo sapiens), sequence (Q13464 2-1354 limits assumed): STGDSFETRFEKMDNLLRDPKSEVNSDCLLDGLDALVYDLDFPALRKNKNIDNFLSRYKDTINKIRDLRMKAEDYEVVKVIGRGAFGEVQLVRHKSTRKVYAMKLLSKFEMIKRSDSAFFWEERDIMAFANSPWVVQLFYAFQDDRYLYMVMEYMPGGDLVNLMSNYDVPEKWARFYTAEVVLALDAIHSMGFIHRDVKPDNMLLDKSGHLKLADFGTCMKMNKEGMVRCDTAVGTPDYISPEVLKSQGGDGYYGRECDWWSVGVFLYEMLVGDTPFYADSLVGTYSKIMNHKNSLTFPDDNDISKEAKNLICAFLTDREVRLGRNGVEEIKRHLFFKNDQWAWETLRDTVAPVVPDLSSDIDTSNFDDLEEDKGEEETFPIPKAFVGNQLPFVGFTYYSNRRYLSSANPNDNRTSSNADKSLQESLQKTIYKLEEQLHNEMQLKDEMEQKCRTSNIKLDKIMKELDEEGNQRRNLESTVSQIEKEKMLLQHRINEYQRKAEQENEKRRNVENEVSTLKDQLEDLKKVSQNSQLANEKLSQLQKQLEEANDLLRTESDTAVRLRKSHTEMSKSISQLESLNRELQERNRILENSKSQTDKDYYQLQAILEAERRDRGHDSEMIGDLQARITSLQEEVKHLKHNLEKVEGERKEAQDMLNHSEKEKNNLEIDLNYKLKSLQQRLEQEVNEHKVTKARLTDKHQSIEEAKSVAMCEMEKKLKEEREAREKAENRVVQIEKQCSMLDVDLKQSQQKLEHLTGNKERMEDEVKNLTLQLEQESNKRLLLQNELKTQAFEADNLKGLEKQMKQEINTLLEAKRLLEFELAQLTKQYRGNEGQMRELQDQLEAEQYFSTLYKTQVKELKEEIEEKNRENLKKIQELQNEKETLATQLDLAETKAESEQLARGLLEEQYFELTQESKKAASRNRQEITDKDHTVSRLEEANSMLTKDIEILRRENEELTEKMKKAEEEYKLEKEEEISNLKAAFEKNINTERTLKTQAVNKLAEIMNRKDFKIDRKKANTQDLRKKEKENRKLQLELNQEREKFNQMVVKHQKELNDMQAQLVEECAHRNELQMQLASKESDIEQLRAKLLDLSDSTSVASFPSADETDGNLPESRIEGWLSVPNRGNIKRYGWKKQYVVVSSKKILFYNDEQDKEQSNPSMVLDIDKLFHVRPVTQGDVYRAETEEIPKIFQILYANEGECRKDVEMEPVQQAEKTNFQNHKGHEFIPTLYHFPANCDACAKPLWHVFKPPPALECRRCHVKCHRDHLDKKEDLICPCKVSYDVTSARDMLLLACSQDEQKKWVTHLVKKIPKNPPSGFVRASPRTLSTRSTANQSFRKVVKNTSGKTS
Mitogen-activated protein kinase 1 (Homo sapiens), sequence (P28482 whole entry): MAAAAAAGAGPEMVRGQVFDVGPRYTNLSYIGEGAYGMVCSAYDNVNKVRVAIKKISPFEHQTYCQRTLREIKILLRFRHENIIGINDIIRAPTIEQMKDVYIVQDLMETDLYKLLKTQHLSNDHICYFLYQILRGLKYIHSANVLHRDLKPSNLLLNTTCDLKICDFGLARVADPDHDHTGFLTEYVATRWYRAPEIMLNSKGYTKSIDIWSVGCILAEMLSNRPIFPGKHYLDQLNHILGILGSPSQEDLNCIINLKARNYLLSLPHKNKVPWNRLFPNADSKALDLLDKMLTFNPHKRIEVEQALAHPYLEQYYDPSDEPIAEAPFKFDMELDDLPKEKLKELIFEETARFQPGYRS
Dual specificity protein kinase CLK3 (Homo sapiens), sequence (P49761 whole entry, looked up): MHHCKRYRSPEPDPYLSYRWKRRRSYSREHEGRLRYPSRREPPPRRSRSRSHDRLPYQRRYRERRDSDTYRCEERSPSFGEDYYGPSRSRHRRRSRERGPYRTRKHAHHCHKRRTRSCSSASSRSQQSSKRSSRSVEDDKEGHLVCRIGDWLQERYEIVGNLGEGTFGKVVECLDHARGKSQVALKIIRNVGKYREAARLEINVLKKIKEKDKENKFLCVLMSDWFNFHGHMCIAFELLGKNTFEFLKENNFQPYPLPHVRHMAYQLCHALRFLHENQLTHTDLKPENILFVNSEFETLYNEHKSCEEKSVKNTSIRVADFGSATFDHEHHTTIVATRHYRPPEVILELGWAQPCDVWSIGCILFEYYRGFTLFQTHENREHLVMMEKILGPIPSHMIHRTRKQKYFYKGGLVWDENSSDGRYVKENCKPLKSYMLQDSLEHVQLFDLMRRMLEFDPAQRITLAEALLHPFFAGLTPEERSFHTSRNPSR
Glycogen synthase kinase-3 beta (Homo sapiens), sequence (P49841 whole entry, looked up): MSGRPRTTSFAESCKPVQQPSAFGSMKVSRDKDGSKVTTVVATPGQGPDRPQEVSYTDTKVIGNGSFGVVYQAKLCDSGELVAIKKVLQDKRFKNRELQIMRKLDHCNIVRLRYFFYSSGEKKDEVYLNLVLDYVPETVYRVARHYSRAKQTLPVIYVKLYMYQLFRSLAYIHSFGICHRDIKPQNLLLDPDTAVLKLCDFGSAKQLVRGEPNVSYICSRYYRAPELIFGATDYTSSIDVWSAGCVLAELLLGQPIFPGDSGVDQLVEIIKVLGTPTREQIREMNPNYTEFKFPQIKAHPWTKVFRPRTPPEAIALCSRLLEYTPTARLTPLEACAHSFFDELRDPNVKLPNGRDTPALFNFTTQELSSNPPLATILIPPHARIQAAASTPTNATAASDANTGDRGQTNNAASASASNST

SMILES: CN1CCN(C(=O)C(C)(C)c2ccc(C(=O)Nc3cn4cc(-c5ccncc5)ccc4n3)cc2)CC1 [T3-CLK]
- inhibition [1]: 4%
- inhibition [2]: 9%
- Activity (HCT-116 [3]): 13.3%
- inhibition [4]: 4%
- remaining at 6 h, 5.44 µM [5]: 98.9%
- viability at 0.5 µM (HCT-116 [6]): 89.4%
- Activity (HCT-116 [7]): 30.5%
- inhibition [8]: 38%
- inhibition [9]: 3%
- Activity (HCT-116 [10]): 8.23%
- inhibition [11]: Dose-Dependent Effect
- Activity (HCT-116 [12]): 28.4%
- inhibition (Homo sapiens): 0%
- Activity (HCT-116 [13]): 40.7%
- inhibition [14]: Active
- Activity (HCT-116 [15]): 6.85%
- inhibition [16]: 2%
- Activity (HCT-116 [17]): 0.69%
- inhibition [18]: Active
- inhibition [19]: -1%
- inhibition [20]: 5%
- inhibition [21]: Dose-Dependent Effect
- inhibition [22]: Dose-Dependent Effect
- inhibition [23]: 24%
- inhibition [24]: 25%
- inhibition [25]: 4%
- inhibition [26]: -3%
- inhibition [27]: -7%
- Activity (HCT-116 [28]): 34.5%
- inhibition [29]: 4%
- Activity (HCT-116 [30]): 3.11%
